Source: ChEMBL document CHEMBL2390925, “Further studies on 2-arylacetamide pyridazin-3(2H)-ones: design, synthesis and evaluation of 4,6-disubstituted analogs as formyl peptide receptors (FPRs) agonists” (Eur J Med Chem, 2013)

Assays:
fMet-Leu-Phe receptor = molecular target: T1, fMet-Leu-Phe receptor (Homo sapiens, UniProt P21462); assay: Agonist activity at FPR1 (unknown origin) transfected in human HL60 cells assessed as induction of Ca2+ mobilization; assay type: functional, cell-based, HL-60
T1 sequence (P21462 whole entry): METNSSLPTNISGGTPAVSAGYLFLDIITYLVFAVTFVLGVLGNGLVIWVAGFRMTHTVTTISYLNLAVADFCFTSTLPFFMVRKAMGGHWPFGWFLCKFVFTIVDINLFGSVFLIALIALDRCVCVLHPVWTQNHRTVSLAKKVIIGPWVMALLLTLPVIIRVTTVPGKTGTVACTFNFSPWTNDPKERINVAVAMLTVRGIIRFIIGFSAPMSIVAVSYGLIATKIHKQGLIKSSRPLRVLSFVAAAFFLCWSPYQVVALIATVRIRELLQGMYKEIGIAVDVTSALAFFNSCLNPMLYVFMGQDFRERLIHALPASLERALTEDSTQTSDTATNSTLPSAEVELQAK

[1] = molecular target: T2, N-formyl peptide receptor 2 (Homo sapiens, UniProt P25090); assay: Agonist activity at FPR2 (unknown origin) transfected in human HL60 cells assessed as induction of Ca2+ mobilization; assay type: functional, cell-based, HL-60
T2 sequence (P25090 whole entry): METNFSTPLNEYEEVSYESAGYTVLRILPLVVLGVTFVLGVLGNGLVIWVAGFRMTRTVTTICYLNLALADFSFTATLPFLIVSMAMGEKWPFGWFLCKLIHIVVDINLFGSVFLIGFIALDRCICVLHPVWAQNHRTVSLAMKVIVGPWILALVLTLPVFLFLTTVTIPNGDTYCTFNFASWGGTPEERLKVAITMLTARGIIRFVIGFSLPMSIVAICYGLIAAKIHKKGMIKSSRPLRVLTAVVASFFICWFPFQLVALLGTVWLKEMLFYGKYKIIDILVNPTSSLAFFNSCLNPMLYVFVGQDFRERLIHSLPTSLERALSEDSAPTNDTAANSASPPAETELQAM

[2] = molecular target: T3, N-formyl peptide receptor 3 (Homo sapiens, UniProt P25089); assay: Agonist activity at FPR3 (unknown origin) transfected in human HL60 cells assessed as induction of Ca2+ mobilization; assay type: cell-based, HL-60
T3 sequence (P25089 whole entry): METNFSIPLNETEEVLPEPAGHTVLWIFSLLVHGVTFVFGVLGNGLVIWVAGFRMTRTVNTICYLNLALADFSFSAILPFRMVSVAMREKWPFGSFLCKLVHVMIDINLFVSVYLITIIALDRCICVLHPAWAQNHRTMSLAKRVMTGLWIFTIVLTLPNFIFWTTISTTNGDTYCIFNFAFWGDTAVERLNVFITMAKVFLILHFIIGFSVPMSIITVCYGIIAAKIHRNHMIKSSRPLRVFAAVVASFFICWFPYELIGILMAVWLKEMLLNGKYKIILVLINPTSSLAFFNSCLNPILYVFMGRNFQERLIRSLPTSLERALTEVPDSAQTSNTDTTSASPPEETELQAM

HL-60 [3] = assay: Cytotoxicity against human wild type HL60 cells at 5 to 20 uM after 60 mins by CellTitre-Glo luminescent assay; assay type: cell-based; settings: hl-60, 1 h
Procedure, shortened: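 Wild-type HL-60 cells at 3×10^4 cells/well were exposed to 5, 10 or 20 µM compound for 60 min at 37 °C in 5% CO2. Samples were equilibrated to room temperature for 30 min before the CellTiter-Glo luminescence read. Triplicate samples; the experiment was representative of two.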

HL-60 [4] = assay: Effect on Ca2+ mobilization in human wild type HL60 cells; assay type: functional, cell-based
Procedure, shortened: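 Wild-type, non-transfected HL-60 cells, grown without G418, were run in the same Fluo-4 Ca2+ flux assay. Fluorescence was monitored every 5 s for 240 s at room temperature.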

[5] = molecular target: T4, N-formyl peptide receptor 2 (Homo sapiens) (UniProt P25090); assay: Agonist activity at FPR2 (unknown origin) transfected in human HL60 cells assessed as induction of Ca2+ mobilization relative to WKYMVm; assay type: functional, cell-based; settings: HL-60
T4 sequence (whole entry): T2 sequence (P25090 whole entry)
Procedure, shortened: (§1)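 Same Fluo-4 Ca2+ flux in transfected HL-60 cells. The peak fluorescence change over baseline was normalized to 5 nM fMLF for FPR1 cells and to 5 nM WKYMVm for FPR2 and FPR3 cells, each taken as 100%. Efficacy was read from 5–6 point dose-response curves.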

[6] = molecular target: T5, fMet-Leu-Phe receptor (Homo sapiens) (UniProt P21462); assay: Agonist activity at FPR1 (unknown origin) transfected in human HL60 cells assessed as induction of Ca2+ mobilization relative to fMLF; assay type: functional, cell-based; settings: HL-60; procedure, shortened: as §1
T5 sequence (whole entry): T1 sequence (P21462 whole entry)

[7] = molecular target: fMet-Leu-Phe receptor 1/2 (Homo sapiens) (UniProt P21462+P25090); assay: Agonist activity at FPR1/FPR2 in human neutrophils assessed as induction of Ca2+ mobilization relative to fMLF; assay type: functional
Procedure, shortened: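 Neutrophils from healthy donors were isolated by dextran sedimentation, Histopaque 1077 gradient and hypotonic red cell lysis. […] Peak response was normalized to 5 nM fMLF as 100%. EC50 comes from 5–6 point curves, mean of three experiments with different donors.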

Structure (SMILES) | EC50 (fMet-Leu-Phe receptor) [µM] | EC50 [1] [µM] | EC50 [2] [µM] | EC50 (HL-60 [4]) [µM] | Efficacy [5] [%] | Efficacy [6] [%] | Efficacy [7] [%] | Activity (HL-60 [3])
COc1cccc(Cc2cc(-c3ccc(C)cc3)nn(CC(=O)Nc3ccc4c(c3)OCO4)c2=O)c1 | > 50 | > 50 | > 50 | > 50 |  |  |  | Non-toxic
COc1cccc(Cc2cc(-c3ccc(Cl)cc3)nn(CC(=O)Nc3ccc(F)cc3)c2=O)c1 | > 50 | > 50 | > 50 | > 50 |  |  |  | Non-toxic
COc1cccc(Cc2cc(-c3cccs3)nn(CC(=O)Nc3ccc4c(c3)OCO4)c2=O)c1 | > 50 | > 50 | > 50 | > 50 |  |  |  | Non-toxic
CC1=NN(CC(=O)Nc2ccc(I)cc2)C(=O)CC1 | > 50 | > 50 | > 50 | > 50 |  |  |  | Non-toxic
COc1ccc(-c2cc(Cc3cccc(OC)c3)c(=O)n(CC(=O)Nc3ccc(F)cc3)n2)cc1 | > 50 | > 50 | > 50 | > 50 |  |  |  | Non-toxic
COc1ccc(Cc2cc(-c3ccc(F)cc3)nn(CC(=O)Nc3ccc(Br)cc3)c2=O)cc1 | > 50 | > 50 | > 50 | > 50 |  |  |  | Non-toxic
COc1ccc(Cc2cc(-c3ccc(OC)cc3)nn(CC(=O)Nc3ccc(Br)cc3)c2=O)cc1 | > 50 | > 50 | > 50 | > 50 |  |  |  | Non-toxic
COc1cccc(Cc2cc(-c3ccccc3)nn(CC(=O)Nc3ccc4c(c3)OCO4)c2=O)c1 | > 50 | > 50 | > 50 | > 50 |  |  |  | Non-toxic
COc1cccc(Cc2cc(-c3ccc(Cl)cc3)nn(CC(=O)Nc3ccc4c(c3)OCO4)c2=O)c1 | > 50 | > 50 | > 50 | > 50 |  |  |  | Non-toxic
COc1ccc(Cc2cc(-c3ccc(C)cc3)nn(CC(=O)Nc3ccc(Br)cc3)c2=O)cc1 | > 50 | > 50 | > 50 | > 50 |  |  |  | Non-toxic
Cc1ccc(=O)n(CC(=O)Nc2ccc(I)cc2)n1 | > 50 | > 50 | > 50 | > 50 |  |  |  | Non-toxic
COc1ccc(Cc2cc(-c3ccc(Cl)cc3)nn(CC(=O)Nc3ccc(Br)cc3)c2=O)cc1 | > 50 | > 50 | > 50 | > 50 |  |  |  | Non-toxic
COc1cccc(Cc2cc(-c3ccc(C)cc3)nn(CC(=O)Nc3ccc(F)cc3)c2=O)c1 | > 50 | > 50 | > 50 | > 50 |  |  |  | Non-toxic
COc1cccc(Cc2cc(-c3ccc(F)cc3)nn(CC(=O)Nc3ccc4c(c3)OCO4)c2=O)c1 | > 50 | > 50 | > 50 | > 50 |  |  |  | Non-toxic
COc1cccc(Cc2cc(-c3ccc(F)cc3)nn(CC(=O)Nc3ccc(F)cc3)c2=O)c1 | > 50 | > 50 | > 50 | > 50 |  |  |  | Non-toxic
COc1cccc(Cc2cc(-c3cccs3)nn(CC(=O)Nc3ccc(F)cc3)c2=O)c1 | > 50 | > 50 | > 50 | > 50 |  |  |  | Non-toxic
COc1cccc(Cc2cc(-c3ccccc3)nn(CC(=O)Nc3ccc(F)cc3)c2=O)c1 | > 50 | > 50 | > 50 | > 50 |  |  |  | Non-toxic
COc1ccc(-c2cc(Cc3cccc(OC)c3)c(=O)n(CC(=O)Nc3ccc4c(c3)OCO4)n2)cc1 | > 50 | > 50 | > 50 | > 50 |  |  |  | Non-toxic

Further lines, with some results ahead:

EC50 (fMet-Leu-Phe receptor) [µM] | EC50 [1] [µM] | EC50 [2] [µM] | EC50 (HL-60 [4]) [µM] | Efficacy [5] [%] | Efficacy [6] [%] | Efficacy [7] [%] | Structure (SMILES) | Activity (HL-60 [3])
> 50 | > 50 | > 50 | > 50 |  |  |  | Cc1cc(Cc2ccc(C#N)cc2)c(=O)n(CC(=O)Nc2ccc(Br)cc2)n1 | Non-toxic
> 50 | > 50 | > 50 | > 50 |  |  |  | COc1ccc(Cc2cc(-c3cccs3)nn(CC(=O)Nc3ccc(Br)cc3)c2=O)cc1 | Non-toxic
> 50 | > 50 | > 50 | > 50 |  |  |  | COc1ccc(Cc2cc(Cc3ccccc3)nn(CC(=O)Nc3ccc(Br)cc3)c2=O)cc1 | Non-toxic
 |  | > 50 | > 50 | 85 | 115 |  | Cc1cc(N)c(=O)n(CC(=O)Nc2ccc(Br)cc2)n1 | Non-toxic
13.8 | > 50 | > 50 | > 50 |  | 20 |  | Cc1cc(Cc2cccc3ccccc23)c(=O)n(CC(=O)Nc2ccc(Br)cc2)n1 | Non-toxic
 |  | > 50 | > 50 |  | 110 | 130 | Cc1cc(Cc2cccc(F)c2)c(=O)n(CC(=O)Nc2ccc(Br)cc2)n1 | Non-toxic
 |  | > 50 | > 50 |  | 80 | 65 | COc1cccc(Cc2cc(C3CCCCC3)nn(CC(=O)Nc3ccc(Br)cc3)c2=O)c1 | Non-toxic
 |  | > 50 | > 50 |  | 100 | 90 | Cc1cc(Cc2cccc(Cl)c2)c(=O)n(CC(=O)Nc2ccc(Br)cc2)n1 | Non-toxic
> 50 | > 50 | > 50 | > 50 |  |  |  | Cc1cc(Cc2ccc(C(F)(F)F)cc2)c(=O)n(CC(=O)Nc2ccc(Br)cc2)n1 | Non-toxic
> 50 | > 50 | > 50 | > 50 |  |  |  | COc1cc(Cc2cc(C)nn(CC(=O)Nc3ccc(Br)cc3)c2=O)cc(OC)c1 | Non-toxic
> 50 | > 50 | > 50 | > 50 |  |  |  | Cc1cc(Cc2ccccc2)c(=O)n(CC(=O)Nc2ccc(F)cc2)n1 | Non-toxic
 |  | > 50 | > 50 |  | 55 | 70 | COc1ccc(-c2cc(C)nn(CC(=O)Nc3ccc(Br)cc3)c2=O)cc1 | Non-toxic
> 50 | > 50 | > 50 | > 50 |  |  |  | Cc1cc(Cc2cccc(Br)c2)c(=O)n(CC(=O)Nc2ccc(Br)cc2)n1 | Non-toxic
> 50 | > 50 | > 50 | > 50 |  |  |  | Cc1cc(NC(=O)c2ccc(Br)cc2)c(=O)n(CC(=O)Nc2ccc(Br)cc2)n1 | Non-toxic
 |  | > 50 | > 50 |  | 80 | 75 | COc1cc(Cc2cc(C)nn(CC(=O)Nc3ccc(I)cc3)c2=O)cc(OC)c1 | Non-toxic
